# Reference: article PMC11559620 (Science Advances, 2024)
# Positions count from the first letter of the chain named. Numbers in names are those of the source. Ends that are not written are not given here.
# T1: CML18 (Arabidopsis thaliana, UniProt Q9M8U1)
# T1 sequence (Q9M8U1 1-165): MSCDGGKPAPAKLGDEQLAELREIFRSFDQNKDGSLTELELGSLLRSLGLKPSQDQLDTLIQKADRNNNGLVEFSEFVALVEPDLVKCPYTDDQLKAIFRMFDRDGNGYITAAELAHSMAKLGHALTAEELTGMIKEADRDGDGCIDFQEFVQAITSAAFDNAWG
# B1: CML18: calmodulin-like protein of Arabidopsis, At3g03000 (protein)
# chain: T1 sequence (Q9M8U1 1-165)
# modifications: left off: cYFP (C-terminal half of YFP), C-terminal, kept
# B2: CML18-D161N (protein, UniProt Q9M8U1 1-165, looked up, variant D161N)
# Probable calcium-binding …: T1 sequence (Q9M8U1 1-165) with D161N
# B3: NHX4: vacuolar exchanger; C-terminal residues T437 to C529 in Y2H (protein)
# chain: TKPLVNYLLPQDASHNTGNRGKRTEPGSPKEDATLPLLSFDESASTNFNRAKDSISLLMEQPVYTIHRYWRKFDDTYMRPIFGGPRRENQPEC
# modifications: left off: Gal4 DNA-binding domain (vector pGBKT7), end not stated, kept
# B4: W502A: NHX1 mutant in the CBD (protein, UniProt Q68KI4 1-538, looked up, variant W502A)
# Sodium/hydrogen exchanger 1: MLDSLVSKLPSLSTSDHASVVALNLFVALLCACIVLGHLLEENRWMNESITALLIGLGTGVTILLISKGKSSHLLVFSEDLFFIYLLPPIIFNAGFQVKKKQFFRNFVTIMLFGAVGTIISCTIISLGVTQFFKKLDIGTFDLGDYLAIGAIFAATDSVCTLQVLNQDETPLLYSLVFGEGVVNDATSVVVFNAIQSFDLTHLNHEAAFHLLGNFLYLFLLSTLLGAATGLISAYVIKKLYFGRHSTDREVALMMLMAYLSYMLAELFDLSGILTVFFCGIVMSHYTWHNVTESSRITTKHTFATLSFLAETFIFLYVGMDALDIDKWRSVSDTPGTSIAVSSILMGLVMVGRAAFVFPLSFLSNLAKKNQSEKINFNMQVVIWWSGLMRGAVSMALAYNKFTRAGHTDVRGNAIMITSTITVCLFSTVVFGMLTKPLISYLLPHQNATTSMLSDDNTPKSIHIPLLDQDSFIEPSGNHNVPRPDSIRGFLTRPTRTVHYYARQFDDSFMRPVFGGRGFVPFVPGSPTERNPPDLSKA
# B5: H499L: NHX1 mutant within the CBD (protein, UniProt Q68KI4 1-538, looked up, variant H499L)
# Sodium/hydrogen exchanger 1: B4 Sodium/hydrogen exchanger 1 with H499L, A502W
# B6: D506A: NHX1 mutant in the CBD (protein, UniProt Q68KI4 1-538, looked up, variant D506A)
# Sodium/hydrogen exchanger 1: B4 Sodium/hydrogen exchanger 1 with A502W, D506A
# B7: Y286A (protein, UniProt Q68KI4 1-538, looked up, variant Y286A)
# Sodium/hydrogen exchanger 1: B4 Sodium/hydrogen exchanger 1 with Y286A, A502W
# B8: H285L (protein, UniProt Q68KI4 1-538, looked up, variant H285L)
# Sodium/hydrogen exchanger 1: B4 Sodium/hydrogen exchanger 1 with H285L, A502W
# B9: H479L-H499L (protein, UniProt Q68KI4 1-538, looked up, variant H479L H499L)
# Sodium/hydrogen exchanger 1: B4 Sodium/hydrogen exchanger 1 with H479L, H499L, A502W
# B10: H479L: NHX1 mutant outside the CBD, control (protein, UniProt Q68KI4 1-538, looked up, variant H479L)
# Sodium/hydrogen exchanger 1: B4 Sodium/hydrogen exchanger 1 with H479L, A502W
# B11: NHX2: vacuolar exchanger; C-terminal residues G434 to P546 in Y2H (protein, UniProt Q56XP4 434-546, looked up, fragment)
# chain: GMLTKPLIRYLMPHQKATTSTTSMLSDDSTPKSIHIPLLDGEQLDSFELPGSHQDVPRPNSLRGFLMRPTRTVHYYWRQFDDAFMRPVFGGRGFVPFVPGSPTERSSHDLSKP
# Tests used:
# CML18 [1] = target: T1, CML18; assay: Isothermal titration calorimetry, CBD peptide; assay type: binding
# Summary of the method: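 ITC at 25°C: 200 μM CML18 was titrated into 20 μM CBD peptide in 2-μl injections at 150-s intervals, stirred at 750 rpm, in buffer C (pH 6.3) or D (pH 8.3), with 18 μM EGTA or 180 μM Ca2+. Heats from ligand-into-buffer controls were subtracted. Two titrations were run for each of two independent protein preparations.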
# CML18 [2] = target: T1, CML18; assay: Far-UV circular dichroism of CML18:CML-BD complex; assay type: binding
# Summary of the method: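 Far-UV CD (320–202 nm, 20°C, 1.0-mm quartz cuvette) of decalcified CML18, the synthetic CBD peptide, and a 1:1 protein:peptide mixture, each at pH 6.3 and 8.3. The spectrum expected for non-interacting samples was calculated as the sum of the two individual spectra and compared with the mixture.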
# CML18 [3] = assay: Yeast two-hybrid assay, interaction with CML18; assay type: cell-based, Arabidopsis; settings: for interaction with CML18 (Y2H): C-terminal cytosolic fragments, selective YNB media
# Summary of the method: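 Strain AH109 was cotransformed with NHX C-terminal fragments in pGBKT7 (GAL4 BD) and CML17 or CML18 in pGADT7 (GAL4 AD), selected on YNB-Trp-Leu. Cultures were grown at 28°C to saturation (OD600 ~2), then 5-μl drops of 10-fold dilutions were spotted on YNB-Trp-Leu, -His-Trp-Leu and -Ade-Trp-Leu. Plates were incubated at 28°C for 3–4 days. p53/pSV40 served as positive control, empty vectors as negative.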
# CML18 [4] = assay: Bimolecular fluorescence complementation, interaction with CML18; assay type: cell-based, Arabidopsis; settings: leaves of N. benthamiana
# Summary of the method: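 Agrobacterium GV3101 carrying BiFC constructs was co-infiltrated with a p19-transformed strain into 5- to 6-week-old N. benthamiana leaves. Full-length NHX1 or NHX2 and CML18 were each fused to complementary halves of eYFP. Empty pSPYCE(M) served as negative control. The lower epidermis was imaged by confocal microscopy (515-nm laser, 60× objective) under constant imaging settings, using a YFP filter.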
# yeast vacuoles = assay: Vacuolar pH of yeast by BCECF-AM; assay type: cell-based, Saccharomyces cerevisiae; settings: n = 8
# Tryptophan = assay type: physicochemical
# Summary of the method: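 Decalcified CML18 was dialysed into buffer C (20 mM MES pH 6.3) or D (20 mM tris pH 8.3), both with 80 mM KCl, 5 mM NaCl, 2 mM DTT. Samples of 10 μl at 25 μM were loaded into UV capillaries and heated from 35 to 95°C at […]. The initial Trp emission ratio (350/330 nm) was taken at the start. For Ca2+ titrations, 20 μM EGTA was kept constant.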
# [5] = Far-UV circular dichroism of CML18; assay type: physicochemical
# Summary of the method: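 CML18 was decalcified by dialysis against 20 mM EGTA, then re-dialysed into EGTA-free buffer C (20 mM MES pH 6.3, 80 mM KCl, 5 mM NaCl, 2 mM DTT) or buffer D (same, with 20 mM tris pH 8.3). Far-UV CD spectra (320–202 nm) were recorded at 0.2 mg/ml, 20°C, 1.0-mm quartz cuvette, with 180 μM Ca2+ or 18 μM EGTA.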
# NHX1 = settings: ref [15]; cited from earlier work
# AXT3K strain = assay: Complementation assay, hygromycin B resistance of yeast AXT3K; assay type: cell-based, Saccharomyces cerevisiae; settings: YPD + HygB (50 μg/ml), 30°C
# C terminus of NHX1 = assay: Yeast two-hybrid assay, dimerization with C terminus of NHX1; assay type: cell-based, Arabidopsis; settings: fig. S2; cytosolic C-terminal domains
molecule,measurement,setting,value
DSIRGFLTRPTRTVHYYWRQFDDSFMRPVFGGR [CML-BD],complex formation with CML18,"CML18 [1]; pH 6.3, presence of Ca2+",high-affinity complex is formed
same,CML-BD binding sites per CML18 monomer,"CML18 [1]; pH 6.3, model fit, equal affinity",two CML-BD binding sites with equal affinity per CML18 monomer
same,helical content in solution,"CML18 [2]; far-UV CD, 20°C, peptide alone",no helical content
same,"binding of CML18 to CBD peptide, pH dependence","CML18 [2]; far-UV CD, pH 6.3 versus 8.3",mostly favored at acidic pH
same,α-helical content of the mixture with CML18,"CML18 [2]; pH 6.3, 1:1 protein:peptide, far-UV CD, relative to CML18 alone",increased α-helical content
same,interaction with CML18,"CML18 [2]; pH 8.3, absence of Ca2+",no interaction is observed
same,helicity of the mixture with CML18,"CML18 [2]; pH 8.3, 1:1 protein:peptide, far-UV CD",only a small increase in helicity
NHX1∆CBD: NHX1 with the CBD deleted (residues S486 to G516),interaction with CML18 (Y2H),CML18 [3],tested negative
same,interaction with CML18 (BiFC),CML18 [4],lost the interaction with CML18
same,vacuolar pH (pHvac),yeast vacuoles,overly acidic
B1,W164 fluorescence red shift,"Tryptophan; pH 6.3 versus pH 8.3, 350/330 nm, 25 μM CML18",remarkable red shift
same,CD spectrum change upon addition of Ca2+ or EGTA,"[5]; 180 μM Ca2+ or 18 μM EGTA, pH 6.3 and 8.3",no noticeable changes in the spectrum
same,CD peak at 222 nm,"[5]; pH 6.3 compared to pH 8.3, 0.2 mg/ml, 20°C",clear increase of the peak at 222 nm at pH 6.3 compared to pH 8.3
same,effect on K+/H+ and Na+/H+ exchange rates of NHX1,NHX1,inhibition
same,effect on K+/H+ transport by NHX1,NHX1,inhibit
B2,"350-nm/330-nm emission ratio, pH dependence",Tryptophan; pH 6.3 and 8.3,remained constant regardless of pH
same,far-UV CD spectrum compared with WT at pH 6.3,[5]; fig. S6,nearly identical to that of the WT protein at pH 6.3
B3,interaction with CML18 (Y2H),CML18 [3],strongly
B4,HygB resistance / protein activity in AXT3K,AXT3K strain,inactive
same,interaction with CML18 (Y2H),CML18 [3],essential for the interaction
B5,HygB resistance / protein activity in AXT3K,AXT3K strain,supported grow
same,interaction with CML18 (Y2H),CML18 [3],not as strong as with the WT NHX1
same,growth of cells coexpressing CML18 (Y2H),CML18 [3]; YNB-His,able to grow
same,growth of cells coexpressing CML18 (Y2H),CML18 [3]; YNB-His-Ade,not in the more stringent media YNB-His-Ade
same,vacuolar pH (pHvac),yeast vacuoles,no substantial differences
B6,HygB resistance / protein activity in AXT3K,AXT3K strain,inactive
same,interaction with CML18 (Y2H),CML18 [3],essential for the interaction
B7,HygB resistance / protein activity in AXT3K,AXT3K strain,inactive
B8,HygB resistance / protein activity in AXT3K,AXT3K strain,inactive
B9,HygB resistance / protein activity in AXT3K,AXT3K strain,supported grow
same,vacuolar pH (pHvac),yeast vacuoles,no substantial differences
B10,HygB resistance / protein activity in AXT3K,AXT3K strain,supported grow
same,vacuolar pH (pHvac),yeast vacuoles,no substantial differences
B11,homodimerization / heterodimerization (Y2H),C terminus of NHX1,positive results
same,HygB resistance / protein activity in AXT3K,AXT3K strain,suppressed the HygB sensitivity
same,interaction with CML18 (Y2H),CML18 [3],strongly
same,interaction with CML18 (BiFC),CML18 [4],interacted with CML18
